What was measured:
[1] = Determination of lonaprisan and its metabolites in human serum; assay type: in vivo; details: single oral 200 mg lonaprisan
Summary of the method: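 Serum was sampled from volunteers after a single oral dose of the parent steroid. Concentration–time profiles of the parent and three metabolites were measured by LC–MS/MS with external calibration against authentic reference compounds. PK parameters were then calculated. Each metabolite AUC(0–∞) was expressed as % of parent AUC and as a share of the summed AUC of drug-related compounds.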

PR [2] = molecular target: T1, PR (Rattus norvegicus, UniProt Q63449); assay: Termination of early pregnancy in rats; assay type: in vivo; details: p.o., n=6
T1 sequence (Q63449 1-923): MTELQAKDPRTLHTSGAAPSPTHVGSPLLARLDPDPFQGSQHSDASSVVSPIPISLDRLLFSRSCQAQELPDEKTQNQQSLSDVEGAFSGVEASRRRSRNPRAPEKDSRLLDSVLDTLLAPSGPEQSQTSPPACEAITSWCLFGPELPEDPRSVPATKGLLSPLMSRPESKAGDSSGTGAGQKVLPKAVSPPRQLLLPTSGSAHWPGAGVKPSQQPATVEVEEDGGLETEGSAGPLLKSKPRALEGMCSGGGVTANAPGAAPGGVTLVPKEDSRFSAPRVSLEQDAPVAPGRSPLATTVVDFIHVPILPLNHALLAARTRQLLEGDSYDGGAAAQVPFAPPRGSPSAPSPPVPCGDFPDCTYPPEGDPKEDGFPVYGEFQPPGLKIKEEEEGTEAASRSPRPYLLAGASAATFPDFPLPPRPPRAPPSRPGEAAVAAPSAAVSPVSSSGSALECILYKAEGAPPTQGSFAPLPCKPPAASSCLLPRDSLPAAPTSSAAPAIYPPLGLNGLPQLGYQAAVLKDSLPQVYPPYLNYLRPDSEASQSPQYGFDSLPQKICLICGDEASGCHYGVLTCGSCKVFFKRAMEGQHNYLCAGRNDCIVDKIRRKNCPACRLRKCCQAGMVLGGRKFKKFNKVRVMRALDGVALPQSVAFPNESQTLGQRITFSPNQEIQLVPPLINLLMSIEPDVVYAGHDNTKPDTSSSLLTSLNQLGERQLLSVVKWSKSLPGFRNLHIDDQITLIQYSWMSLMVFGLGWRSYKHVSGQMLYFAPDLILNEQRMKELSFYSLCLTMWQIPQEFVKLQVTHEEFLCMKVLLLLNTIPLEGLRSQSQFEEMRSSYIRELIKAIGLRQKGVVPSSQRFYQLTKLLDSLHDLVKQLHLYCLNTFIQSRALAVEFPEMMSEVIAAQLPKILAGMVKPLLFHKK
Summary of the method: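 Wistar rats (100–230 g) were randomized on Days 5–7 post-coitum (n=6 per group). They received test compound at several doses s.c. or p.o., or vehicle (benzyl benzoate/castor oil 1+4 v/v, or 85 mg polyoxyethylene-(50)-stearate in 100 mL 0.9 % NaCl). Autopsy was on Day 9. Full efficacy meant all animals lacked implantation sites or had only regressed or hemorrhagic sites.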

PR [3] = molecular target: T2, PR (Oryctolagus cuniculus, UniProt P06186); assay: Endometrial transformation in rabbits; assay type: in vivo, rabbit; details: p.o., with progesterone, McPhail index 1 or 1.5
T2 sequence (P06186 1-930): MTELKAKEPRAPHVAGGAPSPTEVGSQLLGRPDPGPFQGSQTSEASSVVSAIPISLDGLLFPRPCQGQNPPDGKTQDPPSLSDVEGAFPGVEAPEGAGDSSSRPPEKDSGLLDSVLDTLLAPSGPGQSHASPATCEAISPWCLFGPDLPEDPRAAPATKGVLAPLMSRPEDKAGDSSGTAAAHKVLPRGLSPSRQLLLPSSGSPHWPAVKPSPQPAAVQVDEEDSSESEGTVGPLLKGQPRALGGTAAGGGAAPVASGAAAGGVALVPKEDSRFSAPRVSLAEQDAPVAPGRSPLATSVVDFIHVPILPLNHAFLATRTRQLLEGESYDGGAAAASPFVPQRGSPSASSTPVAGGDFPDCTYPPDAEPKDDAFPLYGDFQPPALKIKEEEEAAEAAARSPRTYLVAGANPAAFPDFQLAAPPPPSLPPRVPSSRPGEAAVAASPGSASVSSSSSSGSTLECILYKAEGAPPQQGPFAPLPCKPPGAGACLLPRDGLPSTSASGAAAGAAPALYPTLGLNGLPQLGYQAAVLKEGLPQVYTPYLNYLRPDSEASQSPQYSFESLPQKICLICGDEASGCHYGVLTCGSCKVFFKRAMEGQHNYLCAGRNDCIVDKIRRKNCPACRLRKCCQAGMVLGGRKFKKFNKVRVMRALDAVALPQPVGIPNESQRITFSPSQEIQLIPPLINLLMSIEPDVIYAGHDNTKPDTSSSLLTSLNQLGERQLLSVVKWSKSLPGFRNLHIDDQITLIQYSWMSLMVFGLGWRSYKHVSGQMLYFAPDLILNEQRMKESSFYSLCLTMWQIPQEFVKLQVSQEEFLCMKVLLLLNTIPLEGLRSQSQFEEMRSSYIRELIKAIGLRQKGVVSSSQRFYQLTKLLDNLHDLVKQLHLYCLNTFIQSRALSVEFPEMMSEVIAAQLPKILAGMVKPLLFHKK
Summary of the method: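 Juvenile New Zealand white rabbits (35–42 days old, 900–1300 g) were primed with 17β-estradiol, […] s.c., on Days 1–4. For the antagonist test, animals were randomized (n=4) on Days 7–10 to 0.2 mg kg−1 day−1 progesterone s.c. plus test compound p.o. Autopsy was on Day 11. Glandular differentiation was scored by light microscopy as McPhail index 1–4. Full efficacy meant every animal in the group scored 1 or 1.5.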

Relative contribution to sum of AUC of drug-related compounds [1]: 6%
Dose of full efficacy, termination of early pregnancy in rats (PR [2]): 0.5 mg/kg
Dose of full efficacy, endometrial transformation in rabbits (PR [3]): 1.0 mg/kg
SMILES: CC(=O)c1ccc([C@H]2C[C@@]3(C)[C@@H](CC[C@@]3(O)C(F)(F)C(F)(F)F)[C@@H]3CCC4=CC(=O)CCC4=C32)cc1 [lonaprisan]

Reference: article PMC6282584 (Chemmedchem, 2018)
